{
  "source": "ChEMBL document CHEMBL1128668",
  "about": "“Synthesis of N,N'-substituted piperazine and homopiperazine derivatives with polyamine-like actions at N-methyl-D-aspartate receptors” (J Med Chem, 1995)",
  "key": {"[1]": {"biological_target": "Glutamate NMDA receptor", "experiment": "Ability to enhance [3H]MK-801 binding to NMDA receptors in rat forebrain membranes was calculated with respect to spermine", "assay_type": "cell membranes, Membrane", "method_in_brief": "(§1)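 Forebrains from adult male Sprague-Dawley rats (175–300 g) homogenized in 5 mM HEPES/4.5 mM Tris (pH 7.7). Membranes were washed extensively, including EDTA cycles, to remove endogenous glutamate, glycine and polyamines. About 100 μg protein was incubated with [3H]MK-801 (final 4–5 nM) and compound (1–1000 μM) for 2 h at room temperature under non-equilibrium conditions, then filtered over PEI-soaked GF/B. Nonspecific binding was taken with 100 μM phencyclidine. Efficacy is given as percent of the spermine-induced increase, ≥3 experiments.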"}, "[2]": {"biological_target": "T1, Glutamate NMDA receptor (Rattus norvegicus) (UniProt P35439+Q00959+Q00960+Q00961+Q62645+Q8VHN2+Q9R1M7)", "experiment": "Efficacy in enhancing binding of [3H]- MK-801 to NMDA receptors compared to spermine", "assay_type": "protein-complex assay", "method_in_brief": "as §1"}, "[3]": {"biological_target": "Glutamate NMDA receptor", "experiment": "Inhibition of [3H]MK-801 binding to NMDA receptor by Conantokin-G (with a concentration range of 0.024-12.5 uM) stimulated by the compound at a concentration of 100 uM", "assay_type": "protein-complex assay"}, "[4]": {"biological_target": "T1, Glutamate NMDA receptor (Rattus norvegicus)", "experiment": "Efficacy of compound in enhancing binding of [3H]MK-801 to NMDA receptors compared to spermine", "assay_type": "protein-complex assay", "method_in_brief": "as §1"}, "[5]": {"biological_target": "Glutamate NMDA receptor"}, "[6]": {"biological_target": "Glutamate NMDA receptor", "experiment": "Inhibition of [3H]MK-801 binding to NMDA receptor by Conantokin-G (at a concentration range of 0.024-12.5 uM) stimulated by the compound at a concentration of 100 uM", "assay_type": "protein-complex assay"}},
  "data": [
    {"smiles": "NCCCN1CCCN(CCCN)CC1", "values": [
      {"measurement": "EC50", "setting": "[1]", "result": 24.4, "unit": "µM"},
      {"measurement": "Emax", "setting": "[2]", "result": 76, "unit": "%"}
    ]},
    {"smiles": "CN(C)CCN1CCN(CCN(C)C)CC1", "values": [
      {"measurement": "EC50", "setting": "[1]", "result": 112, "unit": "µM"},
      {"measurement": "Emax", "setting": "[2]", "result": 51, "unit": "%"}
    ]},
    {"smiles": "NCCCC(=O)N1CCN(C(=O)CCCN)CC1", "values": [
      {"measurement": "EC50", "setting": "[1]", "result": 239, "unit": "µM"},
      {"measurement": "Emax", "setting": "[2]", "result": 45, "unit": "%"}
    ]},
    {"smiles": "NCCCN1CCN(CCCN)CC1", "values": [
      {"measurement": "EC50", "setting": "[1]", "result": 50.1, "unit": "µM"},
      {"measurement": "Emax", "setting": "[2]", "result": 80, "unit": "%"}
    ]},
    {"smiles": "CN(C)CCCCN1CCN(CCCCN(C)C)CC1", "values": [
      {"measurement": "EC50", "setting": "[1]", "result": 77.5, "unit": "µM"},
      {"measurement": "Emax", "setting": "[2]", "result": 84, "unit": "%"}
    ]},
    {"smiles": "NCCCCN1CCN(CCCCN)CC1", "values": [
      {"measurement": "EC50", "setting": "[1]", "result": 55.9, "unit": "µM"},
      {"measurement": "Emax", "setting": "[2]", "result": 71, "unit": "%"}
    ]},
    {"smiles": "C1CCN(CCCN2CCN(CCCN3CCCC3)CC2)C1", "values": [
      {"measurement": "EC50", "setting": "[1]", "result": 45.9, "unit": "µM"},
      {"measurement": "Emax", "setting": "[2]", "result": 64, "unit": "%"}
    ]},
    {"smiles": "NCCN1CCCN(CCN)CC1", "values": [
      {"measurement": "EC50", "setting": "[1]", "result": 50.7, "unit": "µM"},
      {"measurement": "Emax", "setting": "[2]", "result": 43, "unit": "%"}
    ]},
    {"smiles": "CNCCCCN1CCN(CCCCNC)CC1", "values": [
      {"measurement": "IC50", "setting": "[3]", "result": 196, "unit": "µM"},
      {"measurement": "EC50", "setting": "[1]", "result": 21.4, "unit": "µM"},
      {"measurement": "Emax", "setting": "[2]", "result": 68, "unit": "%"}
    ]},
    {"smiles": "CNCCN1CCN(CCNC)CC1", "values": [
      {"measurement": "EC50", "setting": "[1]", "result": 64.5, "unit": "µM"},
      {"measurement": "Emax", "setting": "[2]", "result": 50, "unit": "%"}
    ]},
    {"smiles": "NCC(=O)N1CCN(C(=O)CN)CC1", "values": [
      {"measurement": "EC50", "setting": "[1]", "result": 96.5, "unit": "µM"},
      {"measurement": "Emax", "setting": "[2]", "result": 90, "unit": "%"}
    ]},
    {"smiles": "NCCCNCCCCNCCCN", "note": "[SPERMINE]", "values": [
      {"measurement": "Emax", "setting": "[4]", "result": 100, "unit": "%"},
      {"measurement": "EC50", "setting": "[1]", "result": 5.2, "unit": "µM"},
      {"measurement": "IC50", "setting": "[5]", "result": 232, "unit": "µM"}
    ]},
    {"smiles": "NCCCCN1CCCN(CCCCN)CC1", "values": [
      {"measurement": "EC50", "setting": "[1]", "result": 37.5, "unit": "µM"},
      {"measurement": "Emax", "setting": "[2]", "result": 76, "unit": "%"}
    ]},
    {"smiles": "CNCCCN1CCN(CCCNC)CC1", "values": [
      {"measurement": "EC50", "setting": "[1]", "result": 35.3, "unit": "µM"},
      {"measurement": "Emax", "setting": "[2]", "result": 81, "unit": "%"}
    ]},
    {"smiles": "CN(C)CCCN1CCN(CCCN(C)C)CC1", "values": [
      {"measurement": "EC50", "setting": "[1]", "result": 36.8, "unit": "µM"},
      {"measurement": "Emax", "setting": "[2]", "result": 66, "unit": "%"}
    ]},
    {"smiles": "NCC(=O)N1CCCN(C(=O)CN)CC1", "values": [
      {"measurement": "IC50", "setting": "[6]", "result": 307, "unit": "µM"},
      {"measurement": "Emax", "setting": "[4]", "result": 60, "unit": "%"},
      {"measurement": "EC50", "setting": "[1]", "result": 18, "unit": "µM"}
    ]}
  ]
}
